# The whole screen tested about 360,000 compounds, of which about 820 (0.23%) were called active. The sample holds actives, similar compounds and a random draw of the others, so the mix is not that of the screen.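 Rule for the calls: active = compounds that cut the enzyme signal by at least half of the control window in the single-dose screen; inactive = the rest.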
# Target: Low molecular weight phosphotyrosine protein phosphatase (Homo sapiens) (UniProt P24666)
# Test: LMPTP phosphatase inhibitors, primary screen, biochemical, fluorescence intensity, uHTS (AID 651560);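 note: plate controls were DMSO wells with enzyme plus substrate for no effect and substrate without enzyme for full effect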
# Details: recombinant LMPTP-A, OMFP fluorogenic substrate, at 20 µM, active compounds read high
# Procedure, shortened: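 Test system – LMPTP-A phosphatase enzyme · Quantity – 0.625 nM LMPTP-A final · Reagent – OMFP substrate, 400 µM final · Dosing – one test concentration per compound, 20 µM, with 3% DMSO overall · Timing – 50 min enzyme reaction at room temperature, protected from light · Detection – fluorescence intensity · Controls – substrate-only low control, DMSO enzyme-plus-substrate high control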
# Low molecular weight phosphotyrosine protein phosphatase (Homo sapiens), sequence (P24666 whole entry, looked up): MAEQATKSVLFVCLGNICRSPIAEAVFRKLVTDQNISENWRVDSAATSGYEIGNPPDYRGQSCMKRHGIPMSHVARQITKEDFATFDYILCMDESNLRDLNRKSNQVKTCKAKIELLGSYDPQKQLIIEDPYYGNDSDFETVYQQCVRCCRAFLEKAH
row,Compound,inhibition
1,O=C(Nc1ccc(C2CC2(Cl)Cl)cc1)c1cccc([N+](=O)[O-])c1 (stereo not drawn),2.23% (inactive)
2,CCCNC(=O)NC(=O)COC(=O)CC(NC(N)=O)c1ccc(Cl)cc1 (stereo not drawn),-1.19% (inactive)
3,COc1ccc(CCNc2ncnc3c2nnn3Cc2ccccc2)cc1,1.88% (inactive)
4,O=C(COC(=O)C1CCCCC1)Nc1ccc([N+](=O)[O-])cc1,0.534% (inactive)
5,CCC(C)c1ccccc1NC(=O)CN(C)CC(=O)Nc1ccccc1SC (stereo not drawn),-7.1% (inactive)
6,Cc1ccccc1NC(=O)Cc1nc(COC(=O)CNC(=O)c2ccc(Cl)cc2Cl)cs1,0.684% (inactive)
7,O=C1COc2c1ccc(O)c2O,2.2% (inactive)
8,COc1ccc(CC(NC(C)=O)C(=O)NC2CCN(C(=O)c3ccc(Cl)cc3)CC2)cc1 (stereo not drawn),0.435% (inactive)
9,Cn1ccc(=Nc2ccc(NC(=O)c3ccc(N=c4ccn(C)c5ccc([N+](=O)[O-])cc45)cc3)cc2)cc1,78% (active)
10,O=C1c2ccccc2C(Nc2ccc3c(c2)OCCO3)N1Cc1ccco1 (stereo not drawn),0.866% (inactive)
11,O=C(COC(=O)c1ccc([N+](=O)[O-])o1)NC12CC3CC(CC(C3)C1)C2,1.22% (inactive)
12,CCS(=O)(=O)N1Cc2ccccc2CC1C(=O)Nc1ccc(OC)cc1OC (stereo not drawn),-0.419% (inactive)
13,COc1ccc(Cc2cc(-c3ccc(F)cc3)n[nH]c2=O)cc1,0.445% (inactive)
14,COc1ccc(-c2oc3ncn(Cc4ccco4)c(=N)c3c2-c2ccc(OC)cc2)cc1,3.1% (inactive)
15,O=c1cc(CO)oc(C(Nc2cccc([N+](=O)[O-])c2)c2ccccn2)c1O (stereo not drawn),-1.69% (inactive)
16,O=C(CN1CCN(C(=O)c2ccco2)CC1)Nc1ccc2c(c1)OCO2,-0.639% (inactive)
17,Cc1ccc(C(=O)O)cc1-c1ccc(/C=C2\SC(=O)N(CC(=O)Nc3ccc4c(c3)OCO4)C2=O)o1,61.2% (active)
18,CCOc1cc2[nH]c(=S)n(Cc3ccc(C(=O)N4CCN(C)CC4)cc3)c(=O)c2cc1OCC,1.07% (inactive)
19,Cc1ccc(S(=O)(=O)CCC(=O)OCC(=O)N(C)C2CCS(=O)(=O)C2)cc1 (stereo not drawn),-1.13% (inactive)
20,COc1ccc(Br)cc1/C=N/Nc1ccc(S(=O)(=O)Nc2ccccc2C(=O)O)cc1[N+](=O)[O-],71.1% (active)
21,CC(=O)Nc1ccc(CNc2nc(NCCN(C)C)nc3cc(-c4ccccc4)sc23)cc1,1.9% (inactive)
22,O=C(c1cc(-c2ccco2)nc2ccccc12)N(Cc1nnc(-c2ccc(Cl)cc2)o1)C1CC1,3% (inactive)
23,CC(OC(=O)c1c(F)cccc1F)C(=O)NCCC1=CCCCC1 (stereo not drawn),0.59% (inactive)
